Bioassay records (PubChem)
The list is not random: actives were taken first. Their share in the collection is about 2.4%.
MT stabilize HCS: microtubule stabilizers in HeLa cells, primary screen, imaging, high-content imaging. HeLa tubulin immunostaining HCS, 24 h; share of cells brighter than vehicle mean+2SD. % tubulin-high responders, % at 10 µM. 200,000 tested, 0.83% active. AID 2205, 2009;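 active = plate Z-score above 3 for both tubulin-high and condensed-nucleus cell shares, with cell loss under 80%, at 10 µM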;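 also: anti alpha tubulin signal scored within the nucleus-defined area of each cell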
HMGR II inh: inhibitors of E. faecalis class II HMGR, primary screen, biochemical, Enterococcus faecalis; purified E. faecalis HMGR, NADPH absorbance 340 nm kinetic; inhibition, % at 10 µM; 190,000 tested, 0.41% active;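 active = inhibition above a set limit, the median over all tested compounds plus 3 SD, cut at about 9.5% in these data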;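 also: enzyme runs in reverse so mevalonate oxidation gives rising NADPH absorbance; 0% = complete reaction with DMSO and 100% = background rate lacking mevalonate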
EP2 antag: human EP2 receptor antagonists, primary screen, TR-FRET cAMP, C6 glioma cells. Prostaglandin E2 receptor EP2 subtype (Homo sapiens), P43116. C6 glioma cells expressing human EP2; cells stimulated with saturating PGE2. inhibition, % at 25 µM. 260,000 tested, 0.52% active;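 active = percent inhibition above 40 after rounding to a whole number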;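 also: rat C6 glioma host cells with rolipram phosphodiesterase inhibitor present; the protocol text gives 20 µM as final concentration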
Target sequence (P43116 whole entry, looked up): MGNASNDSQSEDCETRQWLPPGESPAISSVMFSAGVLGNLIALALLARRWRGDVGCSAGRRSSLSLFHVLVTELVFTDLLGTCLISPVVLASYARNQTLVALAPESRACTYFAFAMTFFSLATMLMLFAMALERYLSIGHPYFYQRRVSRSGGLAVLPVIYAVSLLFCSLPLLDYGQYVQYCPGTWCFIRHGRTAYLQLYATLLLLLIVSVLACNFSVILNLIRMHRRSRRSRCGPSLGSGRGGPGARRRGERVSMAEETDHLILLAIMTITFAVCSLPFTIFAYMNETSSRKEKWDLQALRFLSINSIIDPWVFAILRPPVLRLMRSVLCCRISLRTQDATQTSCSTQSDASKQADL
b-catenin transl: modulators of beta-catenin nuclear translocation, primary screen, imaging, HeLa cells, immunofluorescence, high-content. nuclear translocation activity, % at 5 µM. AID 1665, 2009. 190,000 tested, 0.3% active;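 active = nuclear translocation activity above 50% at 5 µM, with a well cell count of 50 or more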;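 also: per-cell ratio of nuclear to cytoplasmic median beta-catenin stain intensity; plate controls were DMSO negative control for no effect and GSK-3 inhibitor IX positive control for full effect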
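System: HeLa cells, endogenous beta-catenin; compound dosing: 5 µM primary single dose, 0.1% DMSO, 0.02–20 µM confirmation series; incubation: 24 h compound exposure at 37°C, 5% CO2; signal: beta-catenin immunofluorescence imaging with DAPI; evaluation: % activation, nuclear-to-cytoplasmic median beta-catenin signal ratio per cell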
TbHK1 inh: Trypanosoma brucei hexokinase 1 inhibitors, primary screen, biochemical, G6PDH-coupled NADH absorbance, MLSCN library; hexokinase 1 [Trypanosoma brucei]; recombinant TbHK1, G6PDH-coupled NADH A340; inhibition, % at 10 µM; 220,000 tested, 0.11% active; AID 1430, 2008;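 active = inhibition of 50% or more in the single-dose primary screen; inactive = inhibition below 50%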
EP2 modulator: EP2 receptor modulators, cAMP readout, primary screen, cell-based, HTRF cAMP, PGE2 stimulation; Prostaglandin E2 receptor EP2 subtype (Homo sapiens), P43116; EP2-expressing cells, cAMP HTRF FRET, PGE2 co-stimulation; induction, % at 25 µM; 260,000 tested, 0.83% active;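 active = compounds whose cAMP rise, as percent of the full-agonist control response, exceeds 60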;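 also: rat C6 glioma line stably carrying human EP2 under a CMV promoter; the protocol text gives 20 µM as final concentration; 100% = response of wells given 1 µM PGE2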
EP2 cAMP induct: cAMP induction in EP2, EP4, beta2-AR and parental cells, confirmation, counter-screen for EP2 modulator project, cell-based, five parallel assays, C6 glioma, HEK293; shares compounds with EP2 modulator; cAMP HTRF induction; plus low (about EC15) PGE2 agonist; calls only at 20 µM (by protocol); 1,300 tested, 47% active;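 active = cAMP induction above 50% in the main assay while under 30% in all four parallel counter assays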;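 also: rat C6 glioma cells stably expressing human EP2 receptor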
Starred values were filed as active, the others as inactive; i = inactive; x = no result given; + = active, no number.

SMILES | MT stabilize HCS | HMGR II inh | EP2 antag | b-catenin transl | TbHK1 inh | EP2 modulator | EP2 cAMP induct
S=c1[nH]cc(-c2ccccc2)n1-c1ccccc1 | 2 | -3 | 11 | -2 | 4 | 75* | i
CCCCCCn1c(SCC(C)C)nc2c1c(=O)[nH]c(=O)n2C | 4 | -6 | 9 | -9 | -1 | 67* | i
O=c1[nH]c(-c2ccc(O)cc2)nc2scc(-c3cccs3)c12 | x | x | 22 | -4 | -7 | -26 | x
CCOC(=O)C1CCCN(Cc2ccccc2F)C1 (stereo not given) | 4 | -9 | 2 | -5 | -3 | 17 | x
O=C(CN(c1ccccc1)S(=O)(=O)c1ccccc1)N1CCOCC1 | 2 | 0 | 2 | 0 | -2 | 16 | x
CC(=O)N(c1cccc(Br)c1)C1C=CS(=O)(=O)C1 (stereo not given) | 3 | -1 | 14 | 4 | -3 | 69* | i
Cc1cccc(Nc2nc(-c3sc(NC(=O)c4ccccc4)nc3C)cs2)n1 | x | x | 24 | x | x | -33 | x
COc1cc(OC)c(OC)cc1CN1CCCC(C(=O)c2sccc2C)C1 (stereo not given) | x | x | 3 | -1 | 0 | 10 | x
Cn1c(=O)c2c(ncn2CCSS(=O)(=O)O)n(C)c1=O | x | x | 6 | x | x | 61* | i
CCOC(=O)CSc1nc(Cc2ccccc2)nc2ccccc12 | 4 | -2 | 10 | 1 | -4 | 70* | +
S=c1[nH]nc(C2CCCCC2)n1Cc1ccccc1 | 3 | 4 | 10 | 0 | -2 | 58 | i
CCn1c2ccccc2c2cc(/C=N/NC(=O)c3cc(O)cc(O)c3)ccc21 | 3 | -2 | 7 | 0 | -1 | -44 | x
Nc1[nH]n2c(=O)c3c(nc2c1N=Nc1ccccc1)CCCC3 | 14 | -4 | 8 | 9 | -9 | 90* | +
COc1ccccc1NC(=O)COc1ccccc1C(=O)c1cnn(-c2ccccc2)c1 | 8 | -4 | 7 | -3 | -5 | 3 | x
Cc1cccc(C)c1N1CCN(c2ccc3nnc(C(F)(F)F)n3n2)CC1 | 3 | -1 | 4 | -3 | 4 | 70* | +
CCn1c(Cc2ccccc2)nnc1SCC(=O)Nc1sc(C)c(C)c1C#N | x | x | 9 | x | x | -12 | x
Cc1ccc(-c2cc(C(F)(F)F)nn2-c2ccc(S(N)(=O)=O)cc2)cc1 | x | x | 11 | x | x | 66* | +
CCOC(=O)CSc1nc(CC)nc2ccccc12 | 3 | -1 | 9 | 1 | -12 | 38 | x
CCCc1cc(=O)n2[nH]c(NCc3ccccc3Cl)nc2n1 | 5 | -7 | 11 | -5 | 2 | 29 | x
CSc1nnc(-c2ccc(F)cc2)o1 | 2 | 4 | 20 | -8 | 2 | 72* | i
Cc1ccccc1Cn1c(Cc2ccccc2)nc2ccccc21 | 1 | -5 | 7 | -1 | 5 | 71* | +
COc1cc(C)c(C(=O)Oc2cc(C)c(C(=O)O)c(O)c2C)c(OC)c1C | 1 | -4 | 8 | 0 | 0 | 55 | i
CN(C)c1ncc(S(=O)(=O)c2ccc(Cl)cc2)c(-c2ccccc2)n1 | 2 | -2 | 4 | 1 | -3 | 80* | +
CCCn1c(SCC(=O)Nc2ccc(OC)c(OC)c2)nnc1-c1ccoc1C | x | x | 10 | x | x | -21 | x
CC(=O)c1cc2c(cc1NS(=O)(=O)c1ccc(S(=O)(=O)N(C)C3CCCCC3)cc1)OCO2 | x | x | 9 | x | x | -16 | x
COc1ccc(-n2c(-c3cccc(OC)c3)nc(=S)c3c2CCCC3)cc1 | 3 | -6 | 18 | 0 | -51 | 77* | i
O=C(Cc1ccc(F)cc1)Nc1ccccc1Sc1ccccc1 | 4 | -2 | 2 | -2 | 3 | 83* | +
O=C(O)c1ccc2c(c1C(=O)O)C(=O)OC2(c1ccc(O)cc1)c1ccc(O)cc1 | x | x | 44* | x | x | 20 | x
O=C(COC(=O)Cc1ccc(Br)cc1)NC1CCCCC1 | 2 | -3 | 8 | 0 | 4 | 1 | x
